Measured values published in ChEMBL document CHEMBL1155099, “Natural products in parallel synthesis: triazole libraries of nonactic acid” (2008).
The source made the active and inactive calls.

Key:
Type in all cases: functional, organism-based
Bacillus anthracis = test: Antibacterial activity against Bacillus anthracis at 1mM by almar blue dye reduction assay
Escherichia coli = test: Antibacterial activity against Escherichia coli at 1 mM by almar blue dye reduction assay
Outline: (§1)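 Single-point primary screen at 1 mM using Alamar Blue dye reduction as the growth read-out.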

Bacillus subtilis = test: Antibacterial activity against Bacillus subtilis at 1 mM by almar blue dye reduction assay; outline: as §1
Staphylococcus aureus = test: Antibacterial activity against Staphylococcus aureus at 1 mM by almar blue dye reduction assay; outline: as §1
Candida albicans = test: Antifungal activity against Candida albicans at 1 mM by almar blue dye reduction assay; outline: as §1
Cryptococcus neoformans = test: Antifungal activity against Cryptococcus neoformans at 1 mM by almar blue dye reduction assay; outline: as §1
Saccharomyces cerevisiae = test: Antifungal activity against Saccharomyces cerevisiae at 1 mM by almar blue dye reduction assay; outline: as §1
Bacillus cereus = test: Antibacterial activity against Bacillus cereus at 1 mM by almar blue dye reduction assay; outline: as §1
Pseudomonas aeruginosa = test: Antibacterial activity against Pseudomonas aeruginosa at 1 mM by almar blue dye reduction assay; outline: as §1

Measured: Activity

CCOC(=O)C#Cc1cn([C@H](C)CC2CCC([C@@H](C)C(=O)N3CCCC3)O2)nn1 (single isomer, unassigned)
inactive: all assays above

C[C@H](C[C@@H]1CC[C@H]([C@@H](C)C(=O)N2CCN(CC3CCCO3)CC2)O1)n1cc(C#CC2=CCCCC2)nn1 (some centres not stated)
inactive: all assays above

COc1ccc(C#Cc2cn([C@H](C)C[C@@H]3CC[C@H]([C@@H](C)C(=O)N(C)Cc4ccccc4)O3)nn2)cc1
inactive: all assays above

COc1cccc(OCC#Cc2cn([C@H](C)C[C@@H]3CC[C@H]([C@@H](C)C(=O)N(C)Cc4ccccc4)O3)nn2)c1OC
inactive: all assays above

C[C@H](C[C@@H]1CC[C@H]([C@@H](C)C(=O)N(C)Cc2ccccc2)O1)n1cc(C#CCN(C)C)nn1
inactive: all assays above

COCC#Cc1cn([C@H](C)C[C@@H]2CC[C@H]([C@@H](C)C(=O)NC(C)C)O2)nn1
inactive: all assays above

CCC(=O)OCC#Cc1cn([C@H](C)CC2CCC([C@@H](C)C(=O)N(C)Cc3ccccc3)O2)nn1 (single isomer, unassigned)
inactive: all assays above

CC(C)NC(=O)[C@H](C)[C@H]1CC[C@@H](C[C@@H](C)n2cc(C#CCOc3ccc(Br)cc3)nn2)O1
inactive: all assays above

CC(C)NC(=O)[C@H](C)[C@H]1CC[C@@H](C[C@@H](C)n2cc(C#CCCCC#N)nn2)O1
inactive: all assays above

COc1ccc(C#Cc2cn([C@H](C)C[C@@H]3CC[C@H]([C@@H](C)C(=O)N4CCCC4)O3)nn2)cc1
inactive: all assays above

C[C@H](C[C@@H]1CC[C@H]([C@@H](C)C(=O)N2CCN(CC3CCCO3)CC2)O1)n1cc(C#CCN(C)CCc2ccccc2)nn1 (some centres not stated)
inactive: all assays above

C[C@H](C[C@@H]1CC[C@H]([C@@H](C)C(=O)N(C)Cc2ccccc2)O1)n1cc(C#CCN2CCC(c3ccccc3)CC2)nn1
inactive: all assays above

CC(C)NC(=O)[C@H](C)C1CCC(C[C@@H](C)n2cc(C#CCNC(=O)OCc3ccccc3)nn2)O1 (single isomer, unassigned)
inactive: all assays above
